Laboratory results reported in ChEMBL document CHEMBL1123202, “Imidazo[4,5-c]pyridines (3-deazapurines) and their nucleosides as immunosuppressive and antiinflammatory agents” (1986).
The source made the active and inactive calls. No cut-off for these calls is given here.

Key:
EL4 [1] = assay: Inhibition of lymphocyte-mediated cytolysis at a concentration of 100 uM in [51Cr]- labelled EL4 leukemia cells; assay type: functional; conditions: Mus musculus
Mus musculus = species on record: Mus musculus; assay: Compound was tested for inhibition of mouse connective tissue cell (L) growth at a concentration of 100 uM; assay type: functional; conditions: for inhibition at 100 µM: Mus musculus
How it was run: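 D-98 (human sternal marrow) and L (mouse connective tissue) cells were cultured with compound at 100 µM, and growth inhibition was reported as %. Procedure per earlier publication.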

Rattus norvegicus [2] = species on record: Rattus norvegicus; assay: Dose required to produce an acute inflammatory response of the algal poly saccharide carrageenan into the pleural cavity of rat.; assay type: functional
D98 (Homo sapiens) = assay: Compound was tested for inhibition of human sternal marrow cell (D98) growth at a concentration of 100 uM
Rattus norvegicus [3] = assay: Dose required to produce an acute inflammatory response of the algal poly saccharide carrageenan into the pleural cavity of rat; IA is Inactive at 6 mg/kg; assay type: functional, organism-based; design: dose 6 mg/kg
Rattus norvegicus [4] = assay: Dose required to produce an acute inflammatory response of the algal poly saccharide carrageenan into the pleural cavity of rat; IA is Inactive at 9 mg/kg; assay type: functional, organism-based; design: dose 9 mg/kg
EL4 [5] = assay: Compound was tested for inhibition of lymphocyte-mediated cytolysis at a concentration of 26 uM in [51Cr]- labeled EL4 leukemia cells; assay type: functional; conditions: Mus musculus
EL4 [6] = assay: Compound was tested for inhibition of lymphocyte-mediated cytolysis at a concentration of 50 uM in [51Cr]- labeled EL4 leukemia cells; assay type: functional; conditions: Mus musculus

SMILES	inhibition at 100 µM (EL4 [1])	inhibition at 100 µM (Mus musculus)	ED50 (Rattus norvegicus [2])	inhibition (D98 (Homo sapiens))	ED50 (Rattus norvegicus [3])	Inhibition (Mus musculus)	ED50 (Rattus norvegicus [4])	inhibition at 26 µM (EL4 [5])	inhibition at 50 µM (EL4 [6])
OC[C@H]1OC(n2cnc3c(S)nccc32)[C@H](O)[C@@H]1O (some centres not stated)	< 5%	3%	9 mg/kg	6%	–	–	–	–	–
Nc1nccc2c1ncn2[C@@H]1O[C@H](CO)[C@@H](O)[C@H]1O	80%	49%	3 mg/kg	56%	–	–	–	–	–
OC[C@H]1O[C@@H](n2cnc3cnccc32)C[C@@H]1O	< 5%	0%	> 9 mg/kg	6%	–	–	–	–	–
CNc1nccc2c1ncn2C1O[C@H](CO)[C@@H](O)[C@H]1O (some centres not stated)	11%	21%	–	8%	inactive	–	–	–	–
OC[C@H]1OC(n2cnc3c(SCc4ccccc4)nccc32)[C@H](O)[C@@H]1O (some centres not stated)	30%	43%	9 mg/kg	30%	–	–	–	–	–
OC[C@H]1O[C@@H](n2cnc3cnccc32)[C@H](O)[C@@H]1O (stereo in doubt; 16) [listing 1 of 2 here]	< 5%	–	–	–	–	8%	–	–	–
[O-][n+]1ccc2c(c1)ncn2[C@H]1C[C@H](O)[C@@H](CO)O1	< 5%	13%	–	0%	–	–	inactive	–	–
Nc1nccc2c1ncn2[C@H]1C[C@H](O)[C@@H](CO)O1	89%	0%	10 mg/kg	18%	–	–	–	–	–
[O-][n+]1ccc2c(c1)ncn2C1O[C@H](CO)[C@@H](O)[C@H]1O (some centres not stated)	< 5%	3%	–	5%	–	–	inactive	–	–
c1ccc(CNc2[nH]ccc3ncnc2-3)cc1	57%	68%	9 mg/kg	75%	–	–	–	–	–
Nc1[nH]ccc2ncnc1-2	< 5%	24%	8 mg/kg	60%	–	–	–	–	–
Sc1[nH]ccc2ncnc1-2	< 5%	38%	8 mg/kg	26%	–	–	–	–	–
OC[C@H]1O[C@@H](n2cnc3c(NCc4ccccc4)nccc32)C[C@@H]1O	8%	37%	> 9 mg/kg	18%	–	–	–	–	–
OC[C@H]1O[C@@H](n2cnc3cnccc32)[C@H](O)[C@@H]1O (stereo in doubt; 17) [listing 1 of 2 here]	–	–	–	1%	–	–	inactive	–	–
CNc1[nH]ccc2ncnc1-2	< 5%	6%	–	18%	inactive	–	–	–	–
CN(C)c1nccc2c1ncn2[C@H]1C[C@H](O)[C@@H](CO)O1	< 5%	6%	> 9 mg/kg	0%	–	–	–	–	–
CCCCCCNc1nccc2c1ncn2C1O[C@H](CO)[C@@H](O)[C@H]1O (some centres not stated)	14%	41%	–	8%	inactive	–	–	–	–
[N-]=[N+]=Nc1nccc2c1ncn2[C@H]1C[C@H](O)[C@@H](CO)O1	13%	12%	–	4%	–	–	inactive	–	–
OC[C@H]1O[C@@H](n2cnc3cnccc32)[C@H](O)[C@@H]1O (stereo in doubt; 17) [listing 2 of 2 here]	–	–	–	–	–	3%	–	–	–
OC[C@H]1OC(n2cnc3c(Nc4ccccc4)nccc32)[C@H](O)[C@@H]1O (some centres not stated)	10%	18%	> 9 mg/kg	4%	–	–	–	–	–
CSc1nccc2c1ncn2C1O[C@H](CO)[C@@H](O)[C@H]1O (some centres not stated)	< 5%	40%	–	24%	–	–	inactive	–	–
c1cc2[nH]cnc2cn1	< 5%	12%	> 9 mg/kg	0%	–	–	–	–	–
OC[C@H]1O[C@@H](n2cnc3c(SCc4ccccc4)nccc32)C[C@@H]1O	11%	19%	–	18%	–	–	inactive	–	–

SMILES	inhibition at 100 µM (EL4 [1])	inhibition at 100 µM (Mus musculus)	ED50 (Rattus norvegicus [2])	inhibition (D98 (Homo sapiens))	ED50 (Rattus norvegicus [3])	Inhibition (Mus musculus)	ED50 (Rattus norvegicus [4])	inhibition at 26 µM (EL4 [5])	inhibition at 50 µM (EL4 [6])
c1ccc(CSc2[nH]ccc3ncnc2-3)cc1	20%	54%	> 9 mg/kg	26%	–	–	–	–	–
CN(C)c1nccc2c1ncn2C1O[C@H](CO)[C@@H](O)[C@H]1O (some centres not stated)	10%	14%	> 9 mg/kg	0%	–	–	–	–	–
CN(C)c1[nH]ccc2ncnc1-2	25%	21%	9 mg/kg	8%	–	–	–	–	–
CCNc1nccc2c1ncn2C1O[C@H](CO)[C@@H](O)[C@H]1O (some centres not stated)	8%	20%	–	4%	inactive	–	–	–	–
Clc1[nH]ccc2ncnc1-2	< 5%	29%	> 9 mg/kg	6%	–	–	–	–	–
CC1OC(n2cnc3c(N)nccc32)CC1O (configuration not stated)	25%	12%	–	3%	–	–	inactive	–	–
OCCNc1[nH]ccc2ncnc1-2	< 5%	16%	> 9 mg/kg	3%	–	–	–	–	–
[N-]=[N+]=Nc1nccc2ncn([C@H]3C[C@H](O)[C@@H](CO)O3)c12	< 5%	2%	> 9 mg/kg	14%	–	–	–	–	–
c1ccc(Nc2[nH]ccc3ncnc2-3)cc1	26%	34%	–	12%	–	–	inactive	–	–
CSc1[nH]ccc2ncnc1-2	< 5%	11%	9 mg/kg	4%	–	–	–	–	–
OC[C@H]1OC(n2cnc3c(Cl)nccc32)[C@H](O)[C@@H]1O (some centres not stated)	< 5%	27%	–	76%	–	–	inactive	–	–
C[C@H]1OC(n2cnc3c(N)nccc32)[C@H](O)[C@@H]1O (some centres not stated)	32%	4%	–	18%	–	–	inactive	–	–
CSc1nccc2c1ncn2[C@H]1C[C@H](O)[C@@H](CO)O1	< 5%	30%	> 9 mg/kg	36%	–	–	–	–	–
OC[C@H]1OC(n2cnc3c(NCc4ccccc4)nccc32)[C@H](O)[C@@H]1O (some centres not stated)	5%	38%	> 9 mg/kg	32%	–	–	–	–	–
[O-][n+]1ccc2[nH]cnc2c1	5%	1%	> 9 mg/kg	3%	–	–	–	–	–
[N-]=[N+]=Nc1nccc2c1ncn2C1O[C@H](CO)[C@@H](O)[C@H]1O (some centres not stated)	< 5%	8%	> 9 mg/kg	4%	–	–	–	–	–
OC[C@H]1O[C@@H](n2cnc3c(S)nccc32)C[C@@H]1O	< 5%	8%	–	10%	–	–	inactive	–	–
CCCCCCNc1[nH]ccc2ncnc1-2	100%	82%	> 9 mg/kg	53%	–	–	–	0%	45%
CCNc1[nH]ccc2ncnc1-2	< 5%	11%	–	3%	inactive	–	–	–	–
OCCNc1nccc2c1ncn2C1O[C@H](CO)[C@@H](O)[C@H]1O (some centres not stated)	6%	3%	–	0%	inactive	–	–	–	–
[N-]=[N+]=Nc1[nH]ccc2ncnc1-2	< 5%	20%	–	20%	–	–	inactive	–	–
OC[C@H]1O[C@@H](n2cnc3c(Cl)nccc32)C[C@@H]1O	< 5%	25%	–	5%	–	–	inactive	–	–
OC[C@H]1O[C@@H](n2cnc3cnccc32)[C@H](O)[C@@H]1O (stereo in doubt; 16) [listing 2 of 2 here]	–	–	–	13%	–	–	inactive	–	–
